High-throughput results (PubChem)
Rows were chosen to be rich in hits. Some 2.4% of all compounds tested hit in one or more screens of this group.
miR-122 sensor: miR-122 Renilla sensor signal increase in Huh7, primary screen, miR-122 inhibitor project, cell-based, single point, plate reader; 0.3% of 340,000 active; AID 602342, 2012; Huh7 miR-122 Renilla luciferase sensor, 48 h; neutral wells = 0, positive control = 100; activation (reporter increase), % at 12.5 µM;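 active = mean replicate activation score at least 90 and every replicate individually at or above 90; inconclusive = only one of the two criteria met; inactive = neither criterion met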;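 also: higher luciferase means less miR-122 activity so hits act as miR-122 inhibitors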
Env fusion inh: inhibitors of HIV-1 Env-driven cell-cell fusion, primary screen, HeLa-JRFL effector, CEM21 target cells, luciferase; inhibition, % at 12.3 µM; 1.1% of 360,000 active;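 active = mean replicate inhibition score of at least 50 and every replicate individually at or above 50; inconclusive = only one of the two criteria met; inactive = mean below 50 and not all replicates reaching 50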;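 also: 0% = plate neutral controls and 100% = maraviroc near 300 nM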
INS-1E GSIS act: GLuc luminescence reporter in INS-1E cells, primary screen for activators of glucose-dependent secretion of insulin; 0.61% of 370,000 active; activation, % at 16.6 µM; INS-1E GLuc reporter insulin secretion, 2-3 h; AID 743287, 2014;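 active = lowest replicate activation of at least 40%, so every replicate reaches that level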;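 also: 0% = median of neutral control wells and 100% = median of IBMX positive control wells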
Cneo AK release: Cryptococcus neoformans cell lysis inducers, primary screen, AK release luminescence, single concentration; C. neoformans lysis, adenylate kinase release luminescence, 4 h; normalised: neutral wells 0, clomiphene wells 100; lysis activity, % at 15 µM; 0.2% of 360,000 active;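 active = mean lysis activity across replicates of at least 80%, whatever share of replicates individually reach that level; inactive = mean lysis activity below 80%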
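Assay system: log-phase C. neoformans yeast / Quantity: yeast cell density of 5 × 10^6 cells/mL / Medium: fresh YPD growth medium / Compound: single dose / Timing: static 4 h at 37 °C with compound, 1 h detection / Measured by: adenylate kinase release luminescence / Read-out: lysis from increased AK signal / Benchmarks: Clomiphene as positive lysis control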
Rtt109 Vps75: inhibitors of C. albicans Rtt109/Vps75 HAT, primary screen, biochemical, ThioGlo CoA-SH fluorescence, plate reader | Histone acetyltransferase RTT109 (Candida albicans (strain SC5314 / ATCC MYA-2876)), … | purified Rtt109/Vps75, 4 h | inhibition, % at 34.9 µM | 0.16% of 330,000 active | AID 540336, 2011;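 active = inhibition of at least 50% in every replicate; inconclusive = best replicate reaches 50% inhibition but some replicates fall short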
dFosB act: activators of delta FosB homodimer, primary screen, biochemical, fluorescence polarization, TAMRA-CDK5 oligo, single point; Protein FosB (Mus musculus), P13346; purified delta FosB; percent of positive-control signal above neutral wells; activation, % at 25 µM; 0.99% of 340,000 active;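 active = mean activation above about 17%, with every replicate also reaching it, limit read from the data, passing the limit was not always enough; inconclusive = only one of the two conditions met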
Target sequence (P13346 whole entry, looked up): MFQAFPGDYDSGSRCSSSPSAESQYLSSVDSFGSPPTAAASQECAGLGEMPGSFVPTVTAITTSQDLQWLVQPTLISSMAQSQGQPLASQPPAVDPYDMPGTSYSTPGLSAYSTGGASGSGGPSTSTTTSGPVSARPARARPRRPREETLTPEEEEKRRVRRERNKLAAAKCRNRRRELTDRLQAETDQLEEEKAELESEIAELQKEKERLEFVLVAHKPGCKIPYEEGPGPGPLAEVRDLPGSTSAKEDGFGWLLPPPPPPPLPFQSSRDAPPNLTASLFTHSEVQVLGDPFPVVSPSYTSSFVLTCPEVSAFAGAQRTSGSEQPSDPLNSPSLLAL
* = called active by the depositor; [ ] = dose if it differs, or a comment.

`c1ccn(-c2ncnc3sc4c(c23)CCCC4)c1` gave miR-122 sensor -6.8, Cneo AK release 1.9, Rtt109 Vps75 3.5 and dFosB act -7.3.
O=C(O)CCCc1ccc2c(c1)CCc1ccccc1-2 was read as Env fusion inh 62.7*, INS-1E GSIS act 12.1, Cneo AK release 3.6, Rtt109 Vps75 -10.2 and dFosB act -3.2.
`CC(C)NC(=O)Nc1ccc2c(c1)CC(=O)N(C)C[C@@H](C)[C@@H](CN(C)S(C)(=O)=O)O2` gave INS-1E GSIS act 8.7.
C[C@H](CO)N1C[C@H](C)[C@@H](CN(C)C(=O)Nc2cccc3ccccc23)Oc2ccc(NC(=O)Nc3ccc4c(c3)OCO4)cc2CC1=O was read as miR-122 sensor 14.6[16.7 µM], Env fusion inh 2.0[16.7 µM], INS-1E GSIS act -7.3 and Cneo AK release 0.7.
c1ccc(CNc2nc(-c3ccccc3)nc3ccccc23)cc1 was read as miR-122 sensor -2.2, Env fusion inh 16.3, INS-1E GSIS act -4.7, Cneo AK release 0.9, Rtt109 Vps75 -4.2 and dFosB act -0.2.
For CCC(=O)N(C)C[C@H]1Oc2cc(C#Cc3ccncc3)ccc2S(=O)(=O)N([C@H](C)CO)C[C@H]1C the results were miR-122 sensor -14.4[16.7 µM], Env fusion inh -91.7[16.7 µM], INS-1E GSIS act -20.6 and Cneo AK release -7.8.
`C[C@H](CO)N1C[C@H](C)[C@@H](CN(C)Cc2cccnc2)OCc2ccccc2-c2c(n(C)c3ccccc23)C1=O` gave Env fusion inh 38.5[16.7 µM], INS-1E GSIS act -2.0 and Cneo AK release -2.5.
Screening COc1ccc(S(=O)(=O)Nc2ccc(CC#N)cc2)cc1 returned miR-122 sensor 163.9*, Cneo AK release 0.9, Rtt109 Vps75 -9.8 and dFosB act -2.8.
Screening COc1ccc(C(=O)Nc2ccc(Oc3ncnc4sc(-c5ccccc5)cc34)cc2)cc1OC returned Env fusion inh -4.5, INS-1E GSIS act 25.9, Rtt109 Vps75 -4.3 and dFosB act -6.7.
Screening O=C(/C=C/Nc1ccc([N+](=O)[O-])cc1Br)c1cccc2ccccc12 returned miR-122 sensor 4.0, Env fusion inh -28.8, INS-1E GSIS act -17.4, Cneo AK release -2.6, Rtt109 Vps75 51.2* and dFosB act -12.5.
Screening CCOc1ccc2oc(C(=O)NNC(=O)c3ccccc3O)c(C)c2c1 returned miR-122 sensor -0.7, Env fusion inh -1.4, INS-1E GSIS act -5.2, Cneo AK release -0.7, Rtt109 Vps75 -1.9 and dFosB act 15.8.
COc1ccc(S(=O)(=O)N(C)C[C@@H]2Oc3ccc(NC(=O)NC(C)C)cc3CC(=O)N([C@@H](C)CO)C[C@H]2C)cc1 was read as miR-122 sensor -1.7[16.7 µM], Env fusion inh -3.9[16.7 µM], INS-1E GSIS act 10.8 and Cneo AK release -1.2.
C[C@H]1CN([C@@H](C)CO)C(=O)c2ccccc2-c2ccccc2CO[C@@H]1CN(C)Cc1cccc(C(F)(F)F)c1 was read as INS-1E GSIS act 55.9*.
Screening CN(C)CCCN(C(=O)c1cc2cc([N+](=O)[O-])ccc2s1)c1nc2cc3c(cc2s1)OCCO3 returned Env fusion inh 86.8*, INS-1E GSIS act -11.0, Cneo AK release 10.2, Rtt109 Vps75 1.4 and dFosB act inconclusive.
O=C(NC(c1ccccc1)c1ccc2ccccc2n1)C1CCN(CCOc2ccc(Cl)cc2Cl)CC1 (configuration not stated) was read as miR-122 sensor -3.3, Env fusion inh 49.7, INS-1E GSIS act -32.0 and Cneo AK release 1.9.
O=C(Cc1ccccc1)N1C[C@H]2[C@@H](c3ccccc31)[C@@H](CO)N2C(=O)C1CCCCC1 was read as miR-122 sensor 200.0*[16.7 µM], INS-1E GSIS act -8.7 and Cneo AK release -2.7.
For N#Cc1ccc(-c2ccc3c(c2)[C@@H]2[C@@H](CCN2C(=O)C2CCCC2)[C@@H](CO)N3)cc1 the results were INS-1E GSIS act 40.9*.
For CCC(=O)Nc1cc(C(C)(C)C)ccc1C(C)=O the results were Env fusion inh -0.5, INS-1E GSIS act 66.6*, Rtt109 Vps75 6.9 and dFosB act -4.3.
`CSC1=C(C#N)C(c2ccccc2Cl)C2=C(N1)c1ccccc1C2=O` (configuration not stated) gave miR-122 sensor -1.3, Env fusion inh 36.9, Cneo AK release 0.1, Rtt109 Vps75 2.1 and dFosB act 1.7.
COc1ccc(-c2noc(CCCCC(=O)N3CCN(c4cc(C)ccc4C)CC3)n2)cc1 was read as miR-122 sensor -4.5, Env fusion inh 68.3*, INS-1E GSIS act -53.1, Cneo AK release -11.7, Rtt109 Vps75 -2.3 and dFosB act -11.2.
`COc1ccc(-c2cn[nH]c2-c2ccc(OCc3ccc([N+](=O)[O-])cc3)cc2O)cc1OC` gave miR-122 sensor -1.8, Env fusion inh -1.0, INS-1E GSIS act 2.9, Cneo AK release 2.9, Rtt109 Vps75 8.1 and dFosB act -3.7.
`O=C(C1CCCC1)N1CC(=O)N2[C@@H](CO)[C@H](c3ccc(-c4ccccc4F)cc3)[C@@H]2C1` gave INS-1E GSIS act 4.2.
Screening Cc1nn(C(=O)c2cccc([N+](=O)[O-])c2)c(C)c1Cl returned miR-122 sensor 2.9, Env fusion inh -17.8, INS-1E GSIS act 62.8*, Cneo AK release -2.9, Rtt109 Vps75 -2.6 and dFosB act -9.3.
For CC(O)c1nc2ccccc2n1Cc1ccccc1 (configuration not stated) the results were miR-122 sensor -6.8, Env fusion inh -11.7, INS-1E GSIS act 14.7, Cneo AK release -10.6, Rtt109 Vps75 0.6 and dFosB act -0.6.
`C[C@H](CO)N1C[C@H](C)[C@@H](CN(C)Cc2cccc(C(=O)O)c2)Oc2ncc(-c3ccccc3F)cc2C1=O` gave miR-122 sensor 6.8[16.7 µM], Env fusion inh -46.0[16.7 µM], INS-1E GSIS act 22.7 and Cneo AK release 3.4.
`NS(=O)(=O)c1ccc(CCNc2nc3c(-c4cccc(F)c4)nnn3c3ccccc23)cc1` gave miR-122 sensor 8.8, Env fusion inh -217.4, INS-1E GSIS act 59.1*, Cneo AK release -1.0, Rtt109 Vps75 -65.4 and dFosB act 1.8.
COc1cccc(S(=O)(=O)Nc2ccc3c(c2)C(=O)N(C)C[C@H](OC)[C@H](C)CN[C@H](C)CO3)c1 was read as miR-122 sensor -11.4[16.7 µM], Env fusion inh 7.8[16.7 µM], INS-1E GSIS act 9.1 and Cneo AK release -0.9.
For Fc1ccc(-c2nnc(CN3CCN(c4ncc(C(F)(F)F)cc4Cl)CC3)o2)cc1 the results were miR-122 sensor -12.3, Env fusion inh 68.3*, Cneo AK release 8.0, Rtt109 Vps75 -6.9 and dFosB act -17.2.
